Reference: ChEMBL document CHEMBL6134793, “Synthesis and structure-activity study of the antimicrobial lipopeptide brevibacillin” (RSC Med Chem, 2024)
≈ marks a conversion by molar mass, not a printed value. Calls of active or inactive are those of the source. No cut-off for these calls is given here.

How the values were obtained:
Staphylococcus aureus [1] = assay: Antimicrobial activity against Staphylococcus aureus ATCC 6538 assessed as growth inhibition by microdilution assay; assay type: functional
Procedure, shortened: (§1)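 Twofold serial microdilution of peptide (stocks 2 mg mL−1, diluted to 512 μg mL−1 in water with 10% DMSO) in strain medium, about 1 × 10^4 cfu per well. Media: TSB 20 h 37 °C (S. aureus, L. monocytogenes, B. subtilis, E. faecalis); LB 20 h 37 °C (P. aeruginosa, S. enterica, E. coli); Brucella 48 h 37 °C (C. coli). A595 read; MIC = lowest concentration with no visible growth; triplicate.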

[2] = Hemolytic activity in human erythrocytes at 256 ug/ml measured after 1 hr by absorbance based assay relative to control; assay type: toxicity, cell-based, Erythrocyte; settings: at 256 µg/mL, read-out: Activity
Procedure, shortened: (§2)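 Washed human donor erythrocytes at 1% hematocrit in PBS pH 7.4 exposed to twofold peptide dilutions (final 2–256 μg mL−1, up to 1% DMSO) for 1 h at 37 °C. After centrifugation, supernatant A405 read. % hemolysis relative to PBS (0%) and 1% Triton X-100 (100%). Triplicate; mean ± SEM.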

Listeria monocytogenes = assay: Antimicrobial activity against Listeria monocytogenes ATCC 19111 assessed as growth inhibition by microdilution assay; assay type: functional; procedure, shortened: as §1
[3] = Hemolytic activity in human erythrocytes at 128 ug/ml measured after 1 hr by absorbance based assay relative to control; assay type: toxicity, cell-based, Erythrocyte; settings: at 128 µg/mL, read-out: Activity; procedure, shortened: as §2
Campylobacter coli = assay: Antimicrobial activity against Campylobacter coli ATCC 33559 assessed as growth inhibition by microdilution assay; assay type: functional; procedure, shortened: as §1
Clostridium perfringens = assay: Antimicrobial activity against Clostridium perfringens ATCC 3628 assessed as growth inhibition by microdilution assay; assay type: functional
Procedure, shortened: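 Broth microdilution: twofold serial peptide dilutions in reinforced clostridial medium (RCM), seeded with about 1 × 10^4 cfu per well, incubated 20 h at 37 °C. Working solution 512 μg mL−1 made from a 2 mg mL−1 stock in water with 10% DMSO. Growth read as absorbance at 595 nm. MIC taken as the lowest concentration giving complete inhibition of visible growth; run in triplicate.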

Pseudomonas aeruginosa [4] = assay: Antimicrobial activity against Pseudomonas aeruginosa ATCC […] assessed as growth inhibition at 128 ug/ml by radial diffusion assay; assay type: functional, organism-based; settings: dose 128.0 µg/ml
Procedure, shortened: (§3)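 Agar well diffusion. Overnight cultures inoculated at 1% into 0.75% soft agar (TSB for S. aureus, LB for P. aeruginosa). Each well received 80 μL of peptide at 128 μg mL−1 in water with 10% DMSO; 10% DMSO served as negative control. Inhibition zone diameter scored after strain-specific incubation.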

[5] = Cytotoxicity against human Caco-2 cells assessed as inhibition of cell viability incubated for 48 hrs by Cell Titer GLO assay; assay type: toxicity, cell-based
Procedure, shortened: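 Caco-2 cells in DMEM with 10% FCS, seeded 25 000 per well, adhered overnight, then given peptide at 2–256 μg mL−1 in complete medium for 48 h at 37 °C, 5% CO2. Controls: cisplatin 125 μM; 0.1% DMSO medium. Viability by ATP luminescence (CellTiter-Glo) versus untreated cells; IC50 from dose–response; mean ± SEM of at least three independent experiments.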

Pseudomonas aeruginosa [6] = assay: Antimicrobial activity against Pseudomonas aeruginosa ATCC […] assessed as growth inhibition by microdilution assay; assay type: functional; procedure, shortened: as §1
Enterococcus faecalis = assay: Antimicrobial activity against Enterococcus faecalis ATCC 29212 assessed as growth inhibition by microdilution assay; assay type: functional; procedure, shortened: as §1
Escherichia coli = assay: Antimicrobial activity against Escherichia coli ATCC 25922 assessed as growth inhibition by microdilution assay; assay type: functional; procedure, shortened: as §1
[7] = Antimicrobial activity against Salmonella enterica serovar Newport ATCC 6962 assessed as growth inhibition by microdilution assay; assay type: functional, Salmonella enterica subsp. enterica serovar Newport; procedure, shortened: as §1
Staphylococcus aureus [8] = assay: Antimicrobial activity against Staphylococcus aureus ATCC 6538 assessed as growth inhibition at 128 ug/ml by radial diffusion assay; assay type: functional, organism-based; settings: dose 128.0 µg/ml; procedure, shortened: as §3
Bacillus subtilis = assay: Antimicrobial activity against Bacillus subtilis ATCC 23957 assessed as growth inhibition by microdilution assay; assay type: functional; procedure, shortened: as §1
Staphylococcus aureus [9] = assay: Antimicrobial activity against Staphylococcus aureus ATCC 6538 assessed as diameter of growth inhibition at 128 ug/ml by radial diffusion assay; assay type: functional; settings: dose 128 µg/ml; procedure, shortened: as §3
Pseudomonas aeruginosa [10] = assay: Antimicrobial activity against Pseudomonas aeruginosa ATCC […] assessed as diameter of growth inhibition at 128 ug/ml by radial diffusion assay; assay type: functional; settings: dose 128 µg/ml; procedure, shortened: as §3

| Compound | MIC (Staphylococcus aureus [1]) [µg/mL] | hemolysis at 1 h, 256 ug/ml [2] [%] | MIC (Listeria monocytogenes) [µg/mL] | hemolysis at 1 h, 128 ug/ml [3] [%] | MIC (Campylobacter coli) [µg/mL] | MIC (Clostridium perfringens) [µg/mL] | growth inhibition (qualitative call) (Pseudomonas aeruginosa [4]) | IC50 at 48 h [5] [µg/mL] | MIC (Pseudomonas aeruginosa [6]) [µg/mL] | MIC (Enterococcus faecalis) [µg/mL] | MIC (Escherichia coli) [µg/mL] | MIC [7] [µg/mL] | growth inhibition (qualitative call) (Staphylococcus aureus [8]) | MIC (Bacillus subtilis) [µg/mL] | Activity (Staphylococcus aureus [9]) [mm] | Activity (Pseudomonas aeruginosa [10]) [mm] |
| --- | --- | --- | --- | --- | --- | --- | --- | --- | --- | --- | --- | --- | --- | --- | --- | --- |
| CC[C@H](NC(=O)[C@@H](NC(C)=O)[C@@H](C)CC)C(=O)N[C@@H](CC(C)C)C(=O)N[C@H](CCCN)C(=O)N[C@H](C(=O)N[C@H](C(=O)N[C@H](C(=O)N[C@H](CCCCN)C(=O)N[C@H](C(=O)N[C@H](C(=O)N[C@@H](CCCCN)C(=O)N[C@H](Cc1ccc(O)cc1)C(=O)N[C@@H](CC(C)C)C(=O)N[C@H](C(N)=O)C(C)C)C(C)C)C(C)C)C(C)C)[C@@H](C)CC)[C@@H](C)CC | > 128 | 38.2 | > 128 | 23.3 | > 128 | > 128 | inactive | 14.9 (≈ 9.08 µM) | > 128 | > 128 | > 128 | > 128 | inactive | > 128 | – | – |
| CC[C@H](C)[C@H](O)C(=O)N[C@H](C(=O)N[C@@H](CC(C)C)C(=O)N[C@H](CCCN)C(=O)N[C@H](C(=O)N[C@H](C(=O)N[C@H](C(=O)N[C@H](CCCCN)C(=O)N[C@H](C(=O)N[C@H](C(=O)N[C@@H](CCCCN)C(=O)N[C@H](Cc1ccc(O)cc1)C(=O)N[C@@H](CC(C)C)C(=O)N[C@H](CO)C(C)C)C(C)C)C(C)C)C(C)C)[C@@H](C)CC)[C@@H](C)CC)[C@@H](C)O | 2 | 4.9 | 4 | 1.2 | 16 | 4 | – | 32.2 (≈ 20.1 µM) | 2 | 16 | 32 | > 128 | – | 1 | 11 | 12 |
| CC[C@H](C)[C@H](O)C(=O)N[C@H](C(=O)N[C@@H](CC(C)C)C(=O)N[C@H](CCCN)C(=O)N[C@H](C(=O)N[C@H](C(=O)N[C@H](C(=O)N[C@H](CCCCN)C(=O)N[C@H](C(=O)N[C@H](C(=O)N[C@@H](CCCCN)C(=O)N[C@H](Cc1ccc(O)cc1)C(=O)N[C@@H](CC(C)C)C(=O)N[C@H](CO)C(C)C)C(C)C)C(C)C)C(C)C)[C@@H](C)CC)[C@@H](C)CC)C(C)C | 1 | 84 | 1 | 53.1 | 8 | 4 | – | 8.3 (≈ 5.19 µM) | 1 | 4 | > 128 | > 128 | – | 1 | 7 | 7 |
| CC[C@H](C)[C@H](O)C(=O)N[C@@H](CO)C(=O)N[C@@H](CC(C)C)C(=O)N[C@H](CCCN)C(=O)N[C@H](C(=O)N[C@H](C(=O)N[C@H](C(=O)N[C@H](CCCCN)C(=O)N[C@H](C(=O)N[C@H](C(=O)N[C@@H](CCCCN)C(=O)N[C@H](Cc1ccc(O)cc1)C(=O)N[C@@H](CC(C)C)C(=O)N[C@H](CO)C(C)C)C(C)C)C(C)C)C(C)C)[C@@H](C)CC)[C@@H](C)CC | 8 | 4.9 | 1 | 1.2 | 32 | 8 | – | 42.2 (≈ 26.6 µM) | 4 | > 128 | 32 | > 128 | – | 2 | 11 | 12 |
| CC[C@H](NC(=O)[C@@H](NC(C)=O)[C@@H](C)CC)C(=O)N[C@@H](CC(C)C)C(=O)N[C@H](CCCN)C(=O)N[C@H](C(=O)N[C@H](C(=O)N[C@H](C(=O)N[C@H](CCCCN)C(=O)N[C@H](C(=O)N[C@H](C(=O)N[C@@H](CCCCN)C(=O)N[C@H](Cc1ccc(O)cc1)C(=O)N[C@@H](CC(C)C)C(=O)N[C@H](CO)C(C)C)C(C)C)C(C)C)C(C)C)[C@@H](C)CC)[C@@H](C)CC | 2 | 38.2 | 2 | 23.3 | 16 | 2 | – | 17.6 (≈ 10.8 µM) | 2 | 32 | > 128 | > 128 | – | 4 | 7 | 7 |
| C/C=C(/NC(=O)[C@@H](O)[C@@H](C)CC)C(=O)N[C@@H](CC(C)C)C(=O)N[C@H](CCCN)C(=O)N[C@H](C(=O)N[C@H](C(=O)N[C@H](C(=O)N[C@H](CCCCN)C(=O)N[C@H](C(=O)N[C@H](C(=O)N[C@@H](CCCCN)C(=O)N[C@H](Cc1ccc(O)cc1)C(=O)N[C@@H](CC(C)C)C(=O)N[C@H](CO)C(C)C)C(C)C)[C@@H](C)CC)C(C)C)[C@@H](C)CC)[C@@H](C)CC | 2 | 89.9 | 1 | 55 | 8 | 2 | – | 6.5 (≈ 4.07 µM) | 1 | 2 | 32 | 64 | – | 0.5 | 11 | 12 |
| CC[C@H](NC(=O)[C@@H](O)[C@@H](C)CC)C(=O)N[C@@H](CC(C)C)C(=O)N[C@H](CCCN)C(=O)N[C@H](C(=O)N[C@H](C(=O)N[C@H](C(=O)N[C@H](CCCCN)C(=O)N[C@H](C(=O)N[C@H](C(=O)N[C@@H](CCCCN)C(=O)N[C@H](Cc1ccc(O)cc1)C(=O)N[C@@H](CC(C)C)C(=O)N[C@H](C(N)=O)C(C)C)C(C)C)C(C)C)C(C)C)[C@@H](C)CC)[C@@H](C)CC | 2 | 38.2 | 2 | 23.3 | 16 | 8 | – | 11.3 (≈ 7.07 µM) | 2 | 64 | > 128 | > 128 | – | 2 | 7 | 7 |
| CC[C@H](C)[C@H](O)C(=O)N[C@@H](C)C(=O)N[C@@H](CC(C)C)C(=O)N[C@H](CCCN)C(=O)N[C@H](C(=O)N[C@H](C(=O)N[C@H](C(=O)N[C@H](CCCCN)C(=O)N[C@H](C(=O)N[C@H](C(=O)N[C@@H](CCCCN)C(=O)N[C@H](Cc1ccc(O)cc1)C(=O)N[C@@H](CC(C)C)C(=O)N[C@H](CO)C(C)C)C(C)C)C(C)C)C(C)C)[C@@H](C)CC)[C@@H](C)CC | 2 | – | 1 | – | 8 | 2 | – | 13.5 (≈ 8.59 µM) | 1 | 4 | 64 | > 128 | – | 2 | 11 | 12 |
| C/C=C(/NC(=O)[C@@H](O)[C@@H](C)CC)C(=O)N[C@@H](CC(C)C)C(=O)N[C@H](CCCN)C(=O)N[C@H](C(=O)N[C@H](C(=O)N[C@H](C(=O)N[C@H](CCCCN)C(=O)N[C@H](C(=O)N[C@H](C(=O)N[C@@H](CCCCN)C(=O)N[C@H](Cc1ccc(O)cc1)C(=O)N[C@@H](CC(C)C)C(=O)N[C@H](CO)C(C)C)C(C)C)C(C)C)C(C)C)C(C)C)[C@@H](C)CC | 4 | – | 1 | 1.65 | 16 | 4 | – | 25.7 (≈ 16.4 µM) | 2 | 16 | 32 | > 128 | – | 2 | 11 | 12 |
